Data taken from ChEMBL document CHEMBL4184143 (J Med Chem, 2017).
Activity calls are given as the source filed them. No cut-off for these calls is given here.

What was measured:
Mus musculus [1] = assay: Half life in SCID mouse at 5 mg/kg, iv by LC/MS method; type: ADME, organism-based; settings: in vivo
[2] = biological target: Transcription intermediary factor 1-alpha (Homo sapiens, UniProt O15164); assay: Binding affinity to human partial length TRIM24 expressed in bacterial expression system by BROMOscan assay
Sequence of Transcription intermediary factor 1-alpha (O15164 whole entry): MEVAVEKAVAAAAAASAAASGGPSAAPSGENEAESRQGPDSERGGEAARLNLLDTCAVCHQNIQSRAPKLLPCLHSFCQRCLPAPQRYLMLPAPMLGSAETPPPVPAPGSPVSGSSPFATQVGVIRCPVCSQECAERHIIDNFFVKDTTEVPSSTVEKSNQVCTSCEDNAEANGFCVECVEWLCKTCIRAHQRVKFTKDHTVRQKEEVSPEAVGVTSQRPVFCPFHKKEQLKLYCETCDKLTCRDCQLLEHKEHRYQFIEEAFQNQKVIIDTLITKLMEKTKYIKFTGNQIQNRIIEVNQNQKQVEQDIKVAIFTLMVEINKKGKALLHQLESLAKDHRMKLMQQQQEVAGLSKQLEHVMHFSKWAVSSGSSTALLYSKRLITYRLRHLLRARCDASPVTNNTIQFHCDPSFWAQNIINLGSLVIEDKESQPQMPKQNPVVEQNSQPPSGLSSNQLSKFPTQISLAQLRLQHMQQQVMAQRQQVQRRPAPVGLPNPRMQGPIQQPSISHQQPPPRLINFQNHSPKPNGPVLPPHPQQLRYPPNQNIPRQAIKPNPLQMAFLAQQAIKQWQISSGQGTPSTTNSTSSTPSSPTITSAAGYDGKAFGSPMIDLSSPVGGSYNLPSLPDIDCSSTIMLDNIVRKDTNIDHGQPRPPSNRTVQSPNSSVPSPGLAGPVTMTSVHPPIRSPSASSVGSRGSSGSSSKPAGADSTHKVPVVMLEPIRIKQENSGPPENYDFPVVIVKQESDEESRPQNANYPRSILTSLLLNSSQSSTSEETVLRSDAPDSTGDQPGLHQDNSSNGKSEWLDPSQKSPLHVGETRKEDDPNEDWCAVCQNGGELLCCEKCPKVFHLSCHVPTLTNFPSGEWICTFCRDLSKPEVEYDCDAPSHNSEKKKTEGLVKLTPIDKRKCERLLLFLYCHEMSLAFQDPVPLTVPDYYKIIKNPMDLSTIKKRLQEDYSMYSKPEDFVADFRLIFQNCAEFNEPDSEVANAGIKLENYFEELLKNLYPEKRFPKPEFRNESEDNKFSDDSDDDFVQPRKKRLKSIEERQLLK

Mus musculus [3] = assay: Toxicity in SCID mouse implanted with human MDA-MB-231 cells at 40 mg/kg, po qd measured 2 to 3 times weekly during treatment and weekly post dose; type: organism-based; settings: in vivo
In short: (§1)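 At ~100 mm3, mice were randomized to treatment or vehicle control. Tumors were measured by electronic calipers. Animals were checked daily for signs of toxicity and weighed 2–3 times weekly on treatment, then at least weekly afterwards.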

[4] = biological target: T1, Bromodomain-containing protein 3 (Homo sapiens, UniProt Q15059); assay: Binding affinity to human partial length BRD3 bromodomain 1 (P24 to E144 residues) expressed in bacterial expression system by BROMOscan assay
T1 sequence (Q15059 whole entry, the tested form may be a part, canonical isoform): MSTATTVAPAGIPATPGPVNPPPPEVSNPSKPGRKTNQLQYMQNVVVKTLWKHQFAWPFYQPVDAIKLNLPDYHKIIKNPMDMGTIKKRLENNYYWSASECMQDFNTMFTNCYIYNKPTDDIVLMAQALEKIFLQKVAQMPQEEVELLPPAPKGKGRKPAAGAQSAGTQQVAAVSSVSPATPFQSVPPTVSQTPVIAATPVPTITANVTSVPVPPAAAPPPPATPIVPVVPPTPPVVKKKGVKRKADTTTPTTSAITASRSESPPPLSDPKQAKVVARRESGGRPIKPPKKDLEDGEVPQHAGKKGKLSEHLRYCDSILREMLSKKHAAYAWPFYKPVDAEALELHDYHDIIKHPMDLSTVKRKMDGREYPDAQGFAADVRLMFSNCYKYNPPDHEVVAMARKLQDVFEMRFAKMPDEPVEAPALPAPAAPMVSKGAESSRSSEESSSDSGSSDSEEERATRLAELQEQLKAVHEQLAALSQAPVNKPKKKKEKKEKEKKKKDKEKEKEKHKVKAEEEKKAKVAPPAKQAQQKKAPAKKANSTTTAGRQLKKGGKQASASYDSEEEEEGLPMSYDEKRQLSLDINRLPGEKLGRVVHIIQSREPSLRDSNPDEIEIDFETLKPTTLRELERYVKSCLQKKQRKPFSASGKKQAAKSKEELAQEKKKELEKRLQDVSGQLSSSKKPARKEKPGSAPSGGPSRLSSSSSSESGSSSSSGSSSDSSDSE

[5] = biological target: Bromodomain testis-specific protein (Homo sapiens, UniProt Q58F21); assay: Binding affinity to human partial length BRDT bromodomain 2 isoform b (K250 to E382 residues) expressed in bacterial expression system by BROMOscan assay
[6] = biological target: Bromodomain-containing protein 2 (Homo sapiens, UniProt P25440); assay: Binding affinity to human partial length BRD2 bromodomain 1/2 isoform 1 (K71 to D455 residues) by BROMOscan assay
[7] = biological target: T1, Bromodomain-containing protein 3; assay: Binding affinity to human partial length BRD3 bromodomain 1/2 (P24 to P416 residues) expressed in bacterial expression system by BROMOscan assay
[8] = biological target: Histone acetyltransferase KAT2B (Homo sapiens, UniProt Q92831); assay: Binding affinity to human partial length PCAF (G715 to D831 residues) expressed in bacterial expression system by BROMOscan assay
MDA-MB-231 = assay: Antitumor activity against human MDA-MB-231 cells xenografted in SCID mouse assessed as tumor growth inhibition at 40 mg/kg, po qd measured 2 to 3 times weekly during treatment and weekly post dose; type: functional, organism-based; in short: as §1
[9] = biological target: T2, Bromodomain-containing protein 8 (Homo sapiens, UniProt Q9H0E9); assay: Binding affinity to human partial length BRD8 bromodomain 2 (D1095 to F1235 residues) expressed in mammalian expression system by BROMOscan assay
T2 sequence (Q9H0E9 whole entry, the tested form may be a part, canonical isoform): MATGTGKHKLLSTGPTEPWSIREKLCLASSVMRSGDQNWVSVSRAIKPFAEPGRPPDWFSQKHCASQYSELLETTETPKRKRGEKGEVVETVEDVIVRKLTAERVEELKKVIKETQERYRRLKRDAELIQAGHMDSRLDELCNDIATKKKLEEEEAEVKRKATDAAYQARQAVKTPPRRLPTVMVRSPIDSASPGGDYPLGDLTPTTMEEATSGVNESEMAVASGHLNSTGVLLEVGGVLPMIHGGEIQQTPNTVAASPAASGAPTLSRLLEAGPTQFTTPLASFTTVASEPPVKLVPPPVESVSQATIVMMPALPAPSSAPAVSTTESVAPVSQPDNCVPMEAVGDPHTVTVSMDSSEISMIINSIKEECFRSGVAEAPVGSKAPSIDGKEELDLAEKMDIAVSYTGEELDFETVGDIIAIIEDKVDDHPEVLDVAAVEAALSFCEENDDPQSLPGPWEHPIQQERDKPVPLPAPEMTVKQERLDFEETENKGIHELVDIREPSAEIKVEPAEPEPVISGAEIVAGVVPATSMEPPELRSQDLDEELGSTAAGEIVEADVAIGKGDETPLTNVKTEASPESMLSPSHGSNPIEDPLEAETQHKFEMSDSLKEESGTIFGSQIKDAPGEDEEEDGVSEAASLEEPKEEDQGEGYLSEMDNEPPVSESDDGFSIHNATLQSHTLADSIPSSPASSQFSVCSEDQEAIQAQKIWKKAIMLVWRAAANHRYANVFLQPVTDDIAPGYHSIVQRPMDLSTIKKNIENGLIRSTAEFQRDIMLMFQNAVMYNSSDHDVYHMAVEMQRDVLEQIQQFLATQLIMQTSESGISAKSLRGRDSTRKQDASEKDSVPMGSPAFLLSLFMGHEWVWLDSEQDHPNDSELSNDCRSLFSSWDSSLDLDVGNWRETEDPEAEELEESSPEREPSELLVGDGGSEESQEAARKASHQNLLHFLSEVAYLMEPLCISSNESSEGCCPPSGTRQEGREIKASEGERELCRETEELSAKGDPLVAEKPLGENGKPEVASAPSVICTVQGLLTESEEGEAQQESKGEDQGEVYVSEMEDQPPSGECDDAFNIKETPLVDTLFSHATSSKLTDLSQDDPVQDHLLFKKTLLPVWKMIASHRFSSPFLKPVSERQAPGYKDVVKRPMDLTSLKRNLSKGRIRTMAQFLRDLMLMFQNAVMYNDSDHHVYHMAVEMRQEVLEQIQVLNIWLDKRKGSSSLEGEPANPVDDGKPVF

[10] = biological target: T3, Bromodomain-containing protein 4 (Homo sapiens, UniProt O60885); assay: Binding affinity to human partial length BRD4 bromodomain 2 long isoform (K333 to E460 residues) expressed in bacterial expression system by BROMOscan assay
[11] = biological target: Bromodomain-containing protein 7 (Homo sapiens, UniProt Q9NPI1); assay: Binding affinity to human partial length BRD7 (L125 to R254 residues) expressed in […] expression system by BROMOscan assay
[12] = biological target: Bromodomain-containing protein 9 (Homo sapiens, UniProt Q9H8M2); assay: Binding affinity to human partial length BRD9 (R130 to V259 residues) expressed in bacterial expression system by BROMOscan assay
[13] = Aqueous solubility of the compound in 5% DMSO/10% cremophor/85% saline; type: physicochemical; settings: buffer
[14] = biological target: Histone acetyltransferase p300 (Homo sapiens, UniProt Q09472); assay: Binding affinity to human partial length EP300 (A1040 to G1161 residues) expressed in bacterial expression system by BROMOscan assay
[15] = biological target: T3, Bromodomain-containing protein 4; assay: Inhibition of FAM-labeled ZBA248 binding to recombinant human N-terminal His6-tagged BRD4 bromodomain 1 (44 to 168 residues) expressed in Rosetta2 DE3 cells after 30 mins by Flourescence polarization assay; type: biochemical
[16] = AUC (0 to t) in SCID mouse at 25 mg/kg, po by LC/MS method; type: ADME, organism-based; settings: in vivo
In short: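 Mouse plasma samples were stored at −80 °C. Drug levels were quantified by a validated LC–MS/MS method, and pharmacokinetic parameters were calculated by noncompartmental analysis.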

[17] = Oral bioavailability in SCID mouse at 25 mg/kg by LC/MS method; type: ADME, organism-based; settings: in vivo
[18] = Cmax in Sprague-Dawley rat at 25 mg/kg, po by LC/MS method; type: ADME, organism-based; design: dose 25 mg/kg, route oral; settings: in vivo
In short: (§2)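 Sprague Dawley rats were dosed iv at 5 mg/kg or orally at 25 mg/kg, with compound dissolved in 20% (v/v) PCP/70% (v/v) PBS vehicle. Blood was drawn by catheter at 0, 5, 15, 30 min and 1, 2, 4, 6, 8, 24 h and spun to plasma, which was stored at −80 °C. Plasma drug was quantified by a validated LC–MS/MS method, and parameters were derived noncompartmentally.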

Mus musculus [19] = assay: Clearance in SCID mouse at 5 mg/kg, iv by LC/MS method; type: ADME, organism-based; settings: in vivo
[20] = Oral bioavailability in Sprague-Dawley rat at 25 mg/kg by LC/MS method; type: ADME, organism-based; settings: in vivo
[21] = biological target: SWI/SNF-related matrix-associated actin-dependent regulator of chromatin subfamily A member 4 (Homo sapiens, UniProt P51532); assay: Binding affinity to human partial length SMARCA4 (A1448 to S1575 residues) expressed in bacterial expression system by BROMOscan assay
Mus musculus [22] = assay: Volume of distribution at steady state in SCID mouse at 5 mg/kg, iv by LC/MS method; type: ADME, organism-based; settings: in vivo
[23] = Half life in Sprague-Dawley rat at 25 mg/kg, po by LC/MS method; type: ADME, organism-based; settings: in vivo; in short: as §2
MV4-11 = assay: Inhibition of BET bromodomain in human MV4-11 cells assessed as downregulation of c-myc level after 1 hr by Western blot method; type: cell-based
In short: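 MV4;11 cells were treated with a range of compound concentrations for 1 h and lysed in RIPA buffer with protease inhibitors. Lysates were run on 4–20% SDS-PAGE, transferred to PVDF and probed for c-Myc with a specific antibody.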

[24] = biological target: T3, Bromodomain-containing protein 4; assay: Binding affinity to recombinant human BRD4 bromodomain 1 (44 to 168 residues) by BROMOscan assay
[25] = Half life in human liver microsomes at 1 uM by LC/MS method; type: ADME, microsome
[26] = biological target: T2, Bromodomain-containing protein 8; assay: Binding affinity to human partial length BRD8 bromodomain 1 (S700 to F854 residues) expressed in mammalian expression system by BROMOscan assay
[27] = Half life in CD1 mouse liver microsomes at 1 uM by LC/MS method; type: ADME, microsome
[28] = biological target: Histone acetyltransferase KAT2A (Homo sapiens, UniProt Q92830); assay: Binding affinity to human partial length GCN5L2 (E726 to K837 residues) expressed in bacterial expression system by BROMOscan assay
Mus musculus [29] = assay: Toxicity in SCID mouse implanted with human MV4-11 cells at 50 mg/kg, po qd measured 2 to 3 times weekly during treatment and once weekly post dose; type: organism-based; settings: in vivo; in short: as §1
[30] = biological target: Bromodomain and PHD finger-containing protein 3 (Homo sapiens, UniProt Q9ULD4); assay: Binding affinity to human partial length BRPF3 (E588 to G701 residues) expressed in bacterial expression system by BROMOscan assay
[31] = biological target: Transcription initiation factor TFIID subunit 1 (Homo sapiens, UniProt P21675); assay: Binding affinity to human partial length TAF1 bromodomain 2 (D1521 to D1656 residues) expressed in bacterial expression system by BROMOscan assay
Sequence of Transcription initiation factor TFIID subunit 1 (P21675 whole entry, the tested form may be a part): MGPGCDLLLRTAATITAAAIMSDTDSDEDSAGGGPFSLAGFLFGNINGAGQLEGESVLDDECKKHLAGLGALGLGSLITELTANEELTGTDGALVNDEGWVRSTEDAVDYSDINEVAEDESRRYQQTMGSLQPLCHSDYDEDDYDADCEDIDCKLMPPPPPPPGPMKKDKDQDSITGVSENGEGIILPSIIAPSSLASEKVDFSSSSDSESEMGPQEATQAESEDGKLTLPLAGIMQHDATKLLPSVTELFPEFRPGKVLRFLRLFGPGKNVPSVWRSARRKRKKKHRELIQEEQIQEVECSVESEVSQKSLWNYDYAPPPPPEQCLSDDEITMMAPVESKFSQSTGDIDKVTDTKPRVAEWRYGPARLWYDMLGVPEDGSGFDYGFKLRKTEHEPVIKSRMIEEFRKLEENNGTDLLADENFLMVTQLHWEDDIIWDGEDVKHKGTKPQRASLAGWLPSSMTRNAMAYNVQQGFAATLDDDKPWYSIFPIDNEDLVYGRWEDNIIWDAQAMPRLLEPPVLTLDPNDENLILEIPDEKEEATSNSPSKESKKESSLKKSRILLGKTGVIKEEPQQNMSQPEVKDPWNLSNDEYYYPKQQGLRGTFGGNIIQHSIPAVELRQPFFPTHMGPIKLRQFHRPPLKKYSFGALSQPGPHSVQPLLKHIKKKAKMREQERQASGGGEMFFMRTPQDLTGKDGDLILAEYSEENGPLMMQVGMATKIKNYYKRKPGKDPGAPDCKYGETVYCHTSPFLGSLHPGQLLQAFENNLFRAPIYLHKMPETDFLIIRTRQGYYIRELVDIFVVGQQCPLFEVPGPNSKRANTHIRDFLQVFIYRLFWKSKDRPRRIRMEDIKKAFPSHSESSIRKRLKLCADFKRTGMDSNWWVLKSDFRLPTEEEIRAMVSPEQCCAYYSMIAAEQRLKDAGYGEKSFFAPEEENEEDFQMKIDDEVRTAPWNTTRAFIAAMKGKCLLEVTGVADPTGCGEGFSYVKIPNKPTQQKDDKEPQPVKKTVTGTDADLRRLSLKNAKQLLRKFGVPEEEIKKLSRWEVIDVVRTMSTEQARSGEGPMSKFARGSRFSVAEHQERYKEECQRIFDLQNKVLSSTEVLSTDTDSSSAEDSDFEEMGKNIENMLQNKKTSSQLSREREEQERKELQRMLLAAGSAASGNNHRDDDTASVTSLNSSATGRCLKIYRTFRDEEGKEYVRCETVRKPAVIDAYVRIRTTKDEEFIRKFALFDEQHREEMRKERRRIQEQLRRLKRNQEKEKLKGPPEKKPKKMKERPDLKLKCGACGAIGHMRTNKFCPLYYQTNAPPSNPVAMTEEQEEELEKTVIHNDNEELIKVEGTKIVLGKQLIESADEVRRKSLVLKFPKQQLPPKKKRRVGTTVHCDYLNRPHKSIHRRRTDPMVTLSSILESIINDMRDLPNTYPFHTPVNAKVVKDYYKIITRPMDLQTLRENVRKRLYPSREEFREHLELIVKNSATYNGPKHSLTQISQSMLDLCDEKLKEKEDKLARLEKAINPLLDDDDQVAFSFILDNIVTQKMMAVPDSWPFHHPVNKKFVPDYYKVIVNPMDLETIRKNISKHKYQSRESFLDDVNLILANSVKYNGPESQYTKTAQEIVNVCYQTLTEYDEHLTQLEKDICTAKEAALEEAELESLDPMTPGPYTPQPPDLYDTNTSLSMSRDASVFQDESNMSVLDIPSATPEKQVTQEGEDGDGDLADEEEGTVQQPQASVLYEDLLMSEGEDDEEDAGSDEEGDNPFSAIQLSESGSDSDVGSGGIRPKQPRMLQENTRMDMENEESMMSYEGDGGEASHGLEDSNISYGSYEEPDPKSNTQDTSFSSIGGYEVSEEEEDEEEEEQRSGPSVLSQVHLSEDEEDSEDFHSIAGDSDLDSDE

**Q.** Which t1/2 (Mus musculus [1]) does the source give for `COc1cc2c(cc1-c1c(C)noc1C)[nH]c1nc(C)nc(-c3ccnc4ccccc34)c12` here?
**A.** The t1/2 was 0.5 h.

**Q.** What about the Kd [2] of the same compound?
**A.** Its Kd is > 4000 nM.

**Q.** And the Activity (Mus musculus [3])?
**A.** Its Activity is “Non-Toxic”.

**Q.** And the Kd [4]?
**A.** Its Kd is 2 nM.

**Q.** And the Kd [5]?
**A.** Its Kd is 5.5 nM.

**Q.** And the Kd [6]?
**A.** Its Kd is 1.1 nM.

**Q.** What about the Kd [7] of the same compound?
**A.** Its Kd is 0.73 nM.

**Q.** What about the Kd [8] of the same compound?
**A.** The Kd was > 4000 nM.

**Q.** What about the TGI (MDA-MB-231) of the same compound?
**A.** The TGI was “Active”.

**Q.** What about the Kd [9] of the same compound?
**A.** Its Kd is > 4000 nM.

**Q.** What about the Kd [10] of the same compound?
**A.** The Kd was 2 nM.

**Q.** And the Kd [11]?
**A.** Its Kd is > 4000 nM.

**Q.** What about the Kd [12] of the same compound?
**A.** Its Kd is > 4000 nM.

**Q.** What about the solubility [13] of the same compound?
**A.** The solubility was “Soluble”.

**Q.** What about the Kd [14] of the same compound?
**A.** The Kd was 550 nM.

**Q.** And the IC50 [15]?
**A.** The IC50 was 28.2 nM.

**Q.** And the Ki [15]?
**A.** The Ki was 8.2 nM.

**Q.** And the AUC(0-t) [16]?
**A.** Its AUC(0-t) is 9140 ng·h/mL.

**Q.** What about the bioavailability [17] of the same compound?
**A.** The bioavailability was 50%.

**Q.** What about the Cmax [18] of the same compound?
**A.** The Cmax was 7330 ng/mL.

**Q.** And the CL (Mus musculus [19])?
**A.** Its CL is 22.7 mL/min/kg.

**Q.** And the bioavailability [20]?
**A.** Its bioavailability is 93%.

**Q.** And the Kd [21]?
**A.** The Kd was > 4000 nM.

**Q.** And the Vdss (Mus musculus [22])?
**A.** The Vdss was 2.75 L/kg.

**Q.** What about the half-life [23] of the same compound?
**A.** The half-life was 2.9 h.

**Q.** And the inhibition (MV4-11)?
**A.** The inhibition was “Dose-dependent effect”.

**Q.** What about the Kd [24] of the same compound?
**A.** The Kd was 8.4 nM.

**Q.** And the t1/2 [25]?
**A.** The t1/2 was > 1 h.

**Q.** And the Kd [26]?
**A.** Its Kd is > 4000 nM.

**Q.** What about the t1/2 [27] of the same compound?
**A.** The t1/2 was > 1 h.

**Q.** And the Kd [28]?
**A.** Its Kd is > 4000 nM.

**Q.** And the Activity (Mus musculus [29])?
**A.** The Activity was “Non-Toxic”.

**Q.** What about the Kd [30] of the same compound?
**A.** The Kd was > 4000 nM.

**Q.** What about the Kd [31] of the same compound?
**A.** The Kd was > 4000 nM.
